{"source": "paper PMC4780051", "about": "(Biochemistry, 2010)", "key": {"[1]": {"molecular_target": "T1, ct-AChBP (Capitella teleta acetylcholine-binding protein) (Capitella teleta, UniProt I6L8L2)", "T1 sequence (I6L8L2 1-224)": "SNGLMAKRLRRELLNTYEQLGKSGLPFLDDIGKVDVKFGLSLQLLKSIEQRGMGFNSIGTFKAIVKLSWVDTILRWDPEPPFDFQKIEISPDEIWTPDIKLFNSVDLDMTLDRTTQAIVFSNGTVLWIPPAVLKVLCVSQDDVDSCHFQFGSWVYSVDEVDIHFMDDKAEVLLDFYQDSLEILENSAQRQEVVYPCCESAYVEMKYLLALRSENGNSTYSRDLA", "assay": "STD NMR displacement titration with choline as reporter ligand", "method_in_brief": "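C-terminally V5/His-tagged ct-AChBP, stably expressed in HEK293-f cells, purified from medium by cobalt affinity then Superdex 200. 5 μM protein with 100 μM choline in 25 mM phosphate pH 7.0, 100% D2O, titrated with test compound; 16K scans; choline CH2 STD peaks tracked. KD fitted by competition equation using choline KD from shift/line-width titration; standard errors from asymptotic covariance matrix.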"}, "[2]": {"molecular_target": "T1, ct-AChBP (Capitella teleta acetylcholine-binding protein)", "assay": "1H NMR direct titration"}, "[3]": {"molecular_target": "T1, ct-AChBP (Capitella teleta acetylcholine-binding protein)", "assay": "STD NMR displacement titration with acetylcholine as reporter ligand"}, "[4]": {"molecular_target": "Capitella teleta acetylcholine-binding protein (Capitella teleta)", "assay": "NMR titration"}}}
{"molecule": "CC(=O)OCC[N+](C)(C)C", "note": "[ACh, acetylcholine]", "values": [{"measurement": "Kd", "setting": "[1]", "result": "28.7 ± 1.7", "unit": "µM"}]}
{"molecule": "C[N+](C)(C)CCO", "note": "[Ch, choline]", "values": [{"measurement": "Kd", "setting": "[2]", "result": "163 ± 37", "unit": "µM"}]}
{"molecule": "CN1CCC[C@H]1c1cccnc1", "note": "[Nic, nicotine]", "values": [{"measurement": "Kd", "setting": "[3]", "result": "209 ± 51", "unit": "nM"}]}
{"molecule": "α-bungarotoxin (from UniProt P60615 22-95) (natural protein)", "values": [{"measurement": "Kd", "setting": "[4]", "result": 110, "unit": "nM"}]}
